Source: ChEMBL document CHEMBL2413060, “Synthesis, biological evaluation and molecular docking studies of some pyrimidine derivatives” (2013)
Converted amounts (≈) assume the structure as drawn.

Experiments:
Format in all cases: functional
[1] = system: Shigella flexneri; test: Antibacterial activity against Shigella flexneri ATCC 15391 after 24 hrs by two-fold serial dilution method relative to ofloxacin
[2] = system: Shigella flexneri; test: Antibacterial activity against Shigella flexneri ATCC 15391 after 24 hrs by two-fold serial dilution method; details: ATCC 15391, 24 h
Procedure, shortened: (§1)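 Two-fold serial broth dilution in sterile nutrient broth at 500, 250, 125, 62.5, 31.25, 15.63, 7.82 and 3.91 µg/ml, with dimethylformamide ≤2.5%. Organisms were pre-grown 24 h in broth, and 0.1 ml inoculum was added per 5 ml tube. Tubes were incubated at 37°C, 24 h for bacteria and 48 h for fungi. MIC was taken as the lowest concentration giving no turbidity.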

[3] = system: Candida albicans; test: Antifungal activity against Candida albicans ATCC 2091 assessed as diameter of inhibition zone at 1 mg/ml after 48 hrs by cup diffusion method (reference value: 22 mm); details: ATCC 2091, 48 h, read-out: DIZ
[4] = system: Shigella flexneri; test: Antibacterial activity against Shigella flexneri ATCC 15391 assessed as diameter of inhibition zone at 1 mg/ml after 24 hrs by cup diffusion method (reference value: 17 mm); details: ATCC 15391, 24 h, read-out: DIZ
[5] = system: Staphylococcus aureus; test: Antibacterial activity against Staphylococcus aureus ATCC 6538P assessed as diameter of inhibition zone at 1 mg/ml after 24 hrs by cup diffusion method (reference value: 15 mm); details: read-out: DIZ
[6] = system: Pseudomonas aeruginosa; test: Antibacterial activity against Pseudomonas aeruginosa ATCC 9027 assessed as diameter of inhibition zone at 1 mg/ml after 24 hrs by cup diffusion method (reference value: 16 mm); details: ATCC 9027, 24 h, read-out: DIZ
[7] = system: NCI/ADR-RES; test: Cytotoxicity against human NCI/ADR-RES cells assessed as growth inhibition at 10 uM; details: read-out: GI
Procedure, shortened: (§2)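 Single-dose screen on human tumour cell lines. Growth of treated cells is expressed as percent of untreated growth, plotted as a mean graph, and reported as percent growth inhibition.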

[8] = system: HCC 2998; test: Cytotoxicity against human HCC2998 cells assessed as growth inhibition at 10 uM; details: read-out: GI
[9] = system: NCI-H23; test: Cytotoxicity against human NCI-H23 cells assessed as growth inhibition at 10 uM; details: read-out: GI; procedure, shortened: as §2
[10] = system: OVCAR-8; test: Cytotoxicity against human OVCAR8 cells assessed as growth inhibition at 10 uM; details: read-out: GI; procedure, shortened: as §2
[11] = system: UACC-257; test: Cytotoxicity against human UACC257 cells assessed as growth inhibition at 10 uM; details: read-out: GI
Procedure, shortened: (§3)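 Single-dose screen in a sixty-cell human tumour line panel; percent growth of treated cells relative to untreated was read and reported as percentage growth inhibition, shown as a mean graph. Compounds meeting the threshold inhibition criteria went on to five-dose testing.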

[12] = system: Malme-3M; test: Cytotoxicity against human MALME-3M cells assessed as growth inhibition at 10 uM; details: read-out: GI
[13] = system: SNB-75; test: Cytotoxicity against human SNB75 cells assessed as growth inhibition at 10 uM; details: read-out: GI; procedure, shortened: as §2
[14] = system: Pseudomonas aeruginosa; test: Antibacterial activity against Pseudomonas aeruginosa ATCC 9027 after 24 hrs by two-fold serial dilution method; details: ATCC 9027, 24 h; procedure, shortened: as §1
[15] = system: T47D; test: Cytotoxicity against human T47D cells assessed as growth inhibition at 10 uM; details: read-out: GI; procedure, shortened: as §2
[16] = system: BT-549; test: Cytotoxicity against human BT549 cells assessed as growth inhibition at 10 uM; details: read-out: GI
[17] = system: Hs-578T; test: Cytotoxicity against human Hs578T cells assessed as growth inhibition at 10 uM; details: read-out: GI
[18] = system: PC-3; test: Cytotoxicity against human PC3 cells assessed as growth inhibition at 10 uM; details: read-out: GI; procedure, shortened: as §2
[19] = system: MCF7; test: Cytotoxicity against human MCF7 cells assessed as growth inhibition at 10 uM; details: read-out: GI; procedure, shortened: as §2
[20] = system: TK-10; test: Cytotoxicity against human TK10 cells assessed as growth inhibition at 10 uM; details: read-out: GI; procedure, shortened: as §3
[21] = system: A498; test: Cytotoxicity against human A498 cells assessed as growth inhibition at 10 uM; details: read-out: GI
[22] = system: IGROV-1; test: Cytotoxicity against human IGROV1 cells assessed as growth inhibition at 10 uM; details: read-out: GI
[23] = system: UACC-62; test: Cytotoxicity against human UACC62 cells assessed as growth inhibition at 10 uM; details: read-out: GI; procedure, shortened: as §3
[24] = system: SK-MEL-2; test: Cytotoxicity against human SK-MEL-2 cells assessed as growth inhibition at 10 uM; details: read-out: GI; procedure, shortened: as §2
[25] = system: SF-295; test: Cytotoxicity against human SF295 cells assessed as growth inhibition at 10 uM; details: read-out: GI; procedure, shortened: as §2
[26] = system: NCI-H522; test: Cytotoxicity against human NCI-H522 cells assessed as growth inhibition at 10 uM; details: read-out: GI; procedure, shortened: as §2
[27] = system: HOP-92; test: Cytotoxicity against human HOP92 cells assessed as growth inhibition at 10 uM; details: read-out: GI
[28] = system: HOP-62; test: Cytotoxicity against human HOP62 cells assessed as growth inhibition at 10 uM; details: read-out: GI
[29] = Cytotoxicity against human EKVX cells assessed as growth inhibition at 10 uM; details: read-out: GI
[30] = system: SR; test: Cytotoxicity against human SR cells assessed as growth inhibition at 10 uM; details: read-out: GI; procedure, shortened: as §2
[31] = system: Pseudomonas aeruginosa; test: Antibacterial activity against Pseudomonas aeruginosa ATCC 9027 after 24 hrs by two-fold serial dilution method relative to ofloxacin
[32] = system: Candida albicans; test: Antifungal activity against Candida albicans ATCC 2091 after 48 hrs by two-fold serial dilution method; details: ATCC 2091, 48 h; procedure, shortened: as §1
[33] = system: Candida albicans; test: Antifungal activity against Candida albicans ATCC 2091 after 48 hrs by two-fold serial dilution method relative to clotrimazole
[34] = system: Staphylococcus aureus; test: Antibacterial activity against Staphylococcus aureus ATCC 6538P after 24 hrs by two-fold serial dilution method; procedure, shortened: as §1
[35] = system: M14; test: Cytotoxicity against human M14 cells assessed as growth inhibition at 10 uM; details: read-out: GI
[36] = system: UO-31; test: Cytotoxicity against human UO31 cells assessed as growth inhibition at 10 uM; details: read-out: GI; procedure, shortened: as §3

Row | Compound | Activity [1] | MIC [2] | zone of inhibition at 1000 µg/mL [3] | zone of inhibition at 1000 µg/mL [4] | zone of inhibition at 1000 µg/mL [5] | zone of inhibition at 1000 µg/mL [6] | inhibition of growth at 10 µM [7] | inhibition of growth at 10 µM [10] | MIC [14] | also measured
1 | Cn1c(NN)nc(-c2ccco2)c(C#N)c1=O | 60% | 125 µg/mL (≈ 541 µM) | 22 mm | 20 mm | 15 mm | 16 mm | 55.9% |  |  | inhibition of growth at 10 µM [8]: 84.4%; inhibition of growth at 10 µM [9]: 54.7%
2 | Cn1c(N2CCOCC2)nc(-c2ccco2)c(C#N)c1=O |  |  | 22 mm | 17 mm | 15 mm | 17 mm |  | 47.1% |  | inhibition of growth at 10 µM [11]: 69.8%
3 | N#Cc1c(Cl)nc(SCC2CO2)nc1-c1ccccc1 (stereo not given) |  | 125 µg/mL (≈ 411 µM) | 22 mm | 22 mm | 15 mm | 16 mm |  | 48.4% |  | inhibition of growth at 10 µM [11]: 60.1%
4 | N#Cc1c(-c2ccco2)[nH]c(=S)[nH]c1=O | 60% | 125 µg/mL (≈ 570 µM) | 22 mm | 21 mm | 15 mm | 16 mm | 74.2% |  |  | inhibition of growth at 10 µM [12]: 55.6%; inhibition of growth at 10 µM [13]: 42.8%; inhibition of growth at 10 µM [9]: 78.6%
5 | N#Cc1c(N2CCOCC2)nc(=S)[nH]c1-c1ccccc1 |  |  | 22 mm | 17 mm | 15 mm | 18 mm |  |  | 125 µg/mL (≈ 419 µM) | inhibition of growth at 10 µM [15]: 62.7%; inhibition of growth at 10 µM [16]: 42.3%; inhibition of growth at 10 µM [17]: 73.2%; inhibition of growth at 10 µM [18]: 53%; inhibition of growth at 10 µM [19]: 43.4%; inhibition of growth at 10 µM [20]: 42.4%; inhibition of growth at 10 µM [21]: 86.3%; inhibition of growth at 10 µM [22]: 70.9%; inhibition of growth at 10 µM [23]: 56.4%; inhibition of growth at 10 µM [24]: 58.2%; inhibition of growth at 10 µM [12]: 104%; inhibition of growth at 10 µM [13]: 84.9%; inhibition of growth at 10 µM [25]: 45.5%; inhibition of growth at 10 µM [26]: 40.4%; inhibition of growth at 10 µM [27]: 107%; inhibition of growth at 10 µM [28]: 48.7%; inhibition of growth at 10 µM [29]: 43.2%; inhibition of growth at 10 µM [30]: 46.9%
6 | N#Cc1c(N2CCCCC2)nc(=S)[nH]c1-c1ccccc1 | 60% | 125 µg/mL (≈ 422 µM) | 22 mm | 20 mm | 15 mm | 16 mm | 75.8% |  |  | Activity [31]: 60%; inhibition of growth at 10 µM [12]: 48.7%; inhibition of growth at 10 µM [9]: 81.2%; inhibition of growth at 10 µM [27]: 44.5%; inhibition of growth at 10 µM [30]: 44.6%
7 | CCN(CC)CCSc1nc(-c2ccccc2)c(C#N)c(=O)[nH]1 | 60% | 125 µg/mL (≈ 381 µM) | 25 mm | 21 mm | 18 mm | 18 mm | 42% |  | 125 µg/mL (≈ 381 µM) | Activity [31]: 50%; MIC [32]: 125 µg/mL (≈ 381 µM); Activity [33]: 62%; MIC [34]: 3.91 µg/mL (≈ 11.9 µM); inhibition of growth at 10 µM [8]: 107%
8 | N#Cc1c(-c2ccccc2)nc(SCC(=O)Nc2ccc(Cl)cc2)[nH]c1=O |  |  | 30 mm | 17 mm | 20 mm | 22 mm |  |  | 125 µg/mL (≈ 315 µM) | MIC [32]: 125 µg/mL (≈ 315 µM); Activity [33]: 75%; MIC [34]: 3.91 µg/mL (≈ 9.85 µM); inhibition of growth at 10 µM [35]: 45%; inhibition of growth at 10 µM [8]: 84.4%
9 | Cn1c(N2CCCCC2)nc(-c2ccccc2)c(C#N)c1=O |  | 125 µg/mL (≈ 425 µM) | 22 mm | 24 mm | 15 mm | 17 mm |  | 42.4% |  | inhibition of growth at 10 µM [11]: 71.9%; inhibition of growth at 10 µM [24]: 69.8%
10 | Cn1c(N2CCCCC2)nc(-c2ccco2)c(C#N)c1=O |  |  | 22 mm | 19 mm | 15 mm | 16 mm |  |  |  | inhibition of growth at 10 µM [24]: 70.7%
11 | Cn1c(N2CCN(Cc3ccccc3)CC2)nc(-c2ccccc2)c(C#N)c1=O |  |  | 22 mm | 17 mm | 17 mm | 18 mm |  | 54.6% | 125 µg/mL (≈ 324 µM) | inhibition of growth at 10 µM [36]: 49.1%
